Data: ChEMBL document CHEMBL1130326, “Anti-Helicobacter pylori agents. 1. 2-(Alkylguanidino)-4-furylthiazoles and related compounds” (1997)
≈ marks a conversion by molar mass, not a printed value.

How the values were obtained:
Helicobacter pylori [1] = test: Evaluated for antimicrobial activity against Helicobacter pylori; type: functional
In short: (§1)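 Agar dilution. Test strain precultured on Brucella agar with 3% horse serum and 2% starch, 37 °C, 3 days. Suspended in buffered saline to McFarland no. 1, diluted 10²-fold, then spotted by multipoint replicator onto Brucella agar plus 7% lysed horse blood carrying serial 2-fold drug dilutions. Incubated 37 °C, 3 days, 10% CO₂. MIC taken as lowest concentration stopping macroscopic colonial growth.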

Cavia porcellus = species on record: Cavia porcellus; test: inhibition of the histamine stimulated […] response in the isolated guinea pig right atrium at 1x 10 e-6 g/mL; type: functional, Cardiac atrium
In short: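 Isolated atrium; beating rate and contraction amplitude recorded via transducer and polygraph. Histamine hydrochloride 1 × 10^-6 g/mL added to bath and rate increase measured. Percent inhibition from histamine-induced rate increases before versus 30 min after compound.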

Rattus norvegicus = test: inhibition of histamine stimulated gastric secretion in lumen perfused stomach of anesthetized rats at 1 mg/kg intravenously; type: functional; details: route intravenous
In short: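 Abdomen opened; gastric lumen perfused with saline throughout. Secretion stimulated by iv histamine infusion, 3 mg/kg/h. Perfusate acid titrated with 25 mM NaOH by autotitrator. n = 2.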

Helicobacter pylori [2] = test: minimum inhibitory concentration was determined against Helicobacter pylori. the value in parentheses is range; type: functional, organism-based
In short: as §1, with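 “growth. Mean and range from 10 strains (8001, 8003, 8004, 8007, 8008, 8009, 8011, 9005, FP1530, FP1532).” for “growth.”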

| Compound | MIC (Helicobacter pylori [1]) [µg/mL] | Inhibition (Cavia porcellus) [%] | inhibition in vivo at 1 mg/kg (Rattus norvegicus) [%] | MIC (Helicobacter pylori [2]) [µg/mL] |
| --- | --- | --- | --- | --- |
| CC(=O)NCc1ccc(-c2nc(N=C(N)N)sc2C)o1 | 76 (≈ 259 µM) | 10 | 3 |  |
| CCCCNC(=O)Nc1nc(-c2ccc(CNC(C)=O)o2)cs1 | > 100 | 0 | 9 |  |
| C/N=C(\N)Nc1nc(-c2ccc(CNC(C)=O)o2)cs1 | 12.5 (≈ 42.6 µM) | 25 | 24 |  |
| BISMUTH SUBCITRATE |  |  |  | 18 |
| CN/C(=N\CCSCc1nc[nH]c1C)NC#N [CIMETIDINE] | 1130 (≈ 4480 µM) | 43 | 53 |  |
| CC(=O)NCc1ccc(-c2csc(NC3=NCCN3)n2)o1 | > 100 | 8 | 18 |  |
| CC(=O)NCc1ccc(-c2csc(CN(C)C)n2)o1 | > 200 | 6 | 4 |  |
| CC/N=C(\N)Nc1nc(-c2ccc(CNC(C)=O)o2)cs1 | 3.13 (≈ 10.2 µM) | 51 | 79 |  |
| CCCCCC/N=C(\N)Nc1nc(-c2ccc(CNC(C)=O)o2)cs1 | 0.11 (≈ 0.303 µM) | 79 | 44 |  |
| Cc1ncc([N+](=O)[O-])n1CCO [METRONIDAZOLE] | 5.4 (≈ 31.6 µM) |  |  |  |
| CC(=O)NCc1ccc(-c2csc(/N=C(\N)S)n2)o1 | > 200 | 0 | 11 |  |
| CC(=O)NCc1ccc(-c2csc(N/C(N)=N/C(C)C)n2)o1 | 2.9 (≈ 9.02 µM) | 27 | 32 |  |
| CCC/N=C(\N)Nc1nc(-c2ccc(CNC(C)=O)o2)cs1 | 1.67 (≈ 5.2 µM) | 81 | 97 |  |
| CCCC/N=C(\N)Nc1nc(-c2ccc(CNC(C)=O)o2)cs1 | 0.21 (≈ 0.626 µM) | 78 | 45 |  |
